Sampled rows, rich in hits. Any-hit rate of the full collection: about 2.4%.
JMJD2C inh: inhibitors of human GASC-1 (JMJD2C) demethylase; Q9H3R0; inhibition, % at 2.35 µM; AID 2099; 330,000 tested, 0.069% active; GST-JMJD2C(1-420) H3K9me3 demethylation, DELFIA europium;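 active = more than half of a compound's replicate wells show inhibition beyond 50%, single wells judged on their own value; inconclusive = some, but no more than half, of replicates pass 50% inhibition; inactive = no replicate passes 50% inhibition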;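 note: signal counts dimethyl H3K9 product captured on neutravidin plate; 0% = median of DMSO wells and 100% = 0.3 times that DMSO median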
PRMT1 inh: PRMT1 (human) inhibition, primary screen | Q99873 | inhibition, % at 2.79 µM | recombinant PRMT1, activity-based probe fluorescence polarization | 370,000 tested, 1.3% active;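 active = inhibition above about 21% made by adding two undisclosed values, limit read from the data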
Target sequence (Q99873 whole entry, looked up): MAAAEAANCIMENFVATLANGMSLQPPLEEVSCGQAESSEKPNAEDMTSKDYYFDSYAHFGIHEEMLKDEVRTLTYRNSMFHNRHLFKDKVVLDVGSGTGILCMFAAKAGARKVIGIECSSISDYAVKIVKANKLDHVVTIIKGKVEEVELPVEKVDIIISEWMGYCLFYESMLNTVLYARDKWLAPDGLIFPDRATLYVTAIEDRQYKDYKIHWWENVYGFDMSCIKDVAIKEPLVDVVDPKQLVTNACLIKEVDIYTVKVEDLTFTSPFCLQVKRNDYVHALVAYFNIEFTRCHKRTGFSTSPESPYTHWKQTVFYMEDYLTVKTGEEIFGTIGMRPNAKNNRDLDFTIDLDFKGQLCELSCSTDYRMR
HTRA1 inhibitor: HTRA1 (human) protease inhibition; inhibition, % at 5.96 µM; recombinant HTRA1, FP-rhodamine activity-based probe, fluorescence polarization; 340,000 tested, 0.5% active; in the data active = inhibition above about 36%;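 note: 0% = enzyme with DMSO and 100% = wells lacking enzyme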
mABHD4 FP: ABHD4 (mouse) inhibition, primary FP screen; purified mABHD4, FP-Rh probe fluorescence polarization; Q8VD66; AID 720543; inhibition, % at 8.92 µM; 370,000 tested, 0.54% active;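 active = inhibition exceeding the mean over every tested compound plus 3 SD, cut at about 30% in these data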;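 note: 0% = plate median of compound wells and 100% = S159A mutant with DMSO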
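Assay system: mABHD4 protein; medium: HEPES pH 7.0, NaCl, Pluronic buffer; dosing: 8.92 µM, single dose; schedule: 45 min + 60 min at 25 °C; signal: FP readout, ex 525 nm / em 598 nm; read-out: normalized percent inhibition of probe labeling; repeats: single replicate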
SIAE inh: inhibitors of human sialic acid acetylesterase SIAE; SIAE FP-Rh probe binding, fluorescence polarization; inhibition, % at 9.66 µM; 370,000 tested, 0.69% active; AID 1053197;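 active = inhibition above a cutoff: mean of compounds within the control limits plus 3 SD of those, cut at about 17% in these data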;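 note: 0% = plate median of compound wells and 100% = probe without SIAE protein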
PRMT1 inh conf: PRMT1 (human) inhibition, FP confirmation. shares compounds with PRMT1 inh. recombinant His-PRMT1, activity-based probe fluorescence polarization. inhibition, % at 2.79 µM. 3,300 tested, 42% active;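 active = mean inhibition across replicates above the hit cutoff derived for the earlier primary screen, cut at about 22% in these data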
* marks the source's active call; other numbers are inactive results; u = inconclusive; x = not tested or not shown.

SMILES	JMJD2C inh	PRMT1 inh	HTRA1 inhibitor	mABHD4 FP	SIAE inh	PRMT1 inh conf
CC(=O)Nc1ccc(Sc2ccc([N+](=O)[O-])o2)cc1	x	34*	-6	6	-6	36*
COC(=O)[C@]12C[C@H](CC(=O)NCc3ccc(C)o3)C(=O)N(Cc3cccc4ccccc34)C1=C[C@H](C(C)C)O[C@@H]2C1CC1	x	1	x	-14	3	x
CCc1ccccc1-c1cc(C(=O)OC)c2n(c1=O)CCC2	x	-1	x	7	-3	x
CCOC(=O)[C@@]12CCCC=C1N(CCc1ccc(Cl)cc1)C(=O)[C@H]2CC(=O)N1CCCCC1	x	-5	x	7	7	x
O=C(COC(=O)c1cc(-c2ccco2)nc2ccccc12)NCc1ccccc1	13	36*	-15	-2	-2	9
C[C@H]1[C@H](N)CC[C@@]23CCCN2C(=O)CCC[C@@H]13	x	1	x	0	2	x
CCOC(=O)[C@]12CCCC=C1N(CCCOC)C(=O)[C@@H]2CC(=O)NCCCCc1ccccc1	x	-4	x	3	0	x
CCN(Cc1ccccc1)S(=O)(=O)CCNC(=O)c1ccccc1	-9	33*	2	1	2	1
Cc1ccc(S(=O)(=O)CCC(=O)c2ccc(O)cc2O)cc1	-5	35*	8	-4	-5	4
CCOc1ccccc1N1Cc2cc(C)c(C)cc2C1	45	0	24	17	5	x
Cc1cccc2c1CC(C)(C)N/C2=C\C(N)=O	3	45*	5	-6	14	45*
COc1ccccc1-n1c(SC)nc(O)cc1=O	4	25*	8	11	-6	5
COc1ccc2nc3ccccc3[n+]([O-])c2c1	x	37*	1	1	0	27*
O=[N+]([O-])c1ccccc1S(=O)(=O)Nc1ccc(S(=O)(=O)Nc2nccs2)cc1	-6	2	-2	1	1	x
COC(=O)C1=C(C)N(C)C(=NCc2ccc(C(F)(F)F)cc2)NC1c1ccc(C(F)(F)F)cc1 (stereo unspecified)	x	0	x	18	7	x
COCCn1c(=O)sc2ccccc2c1=O	-1	0	7	0	2	x
Cn1cnnc1SCc1ccc(-c2ccc(Br)cc2)o1	1	30*	-11	7	3	3
COCCCN(C(=O)c1cc(-c2ccco2)nc2ccccc12)c1c(N)n(Cc2ccccc2)c(=O)[nH]c1=O	-3	47*	3	-8	4	11
FC(F)(F)c1ccccc1NC(=S)OCCN1CCCC12CCC(c1ccccc1)CC2 (stereo unspecified)	x	42*	x	10	2	25*
O=C(O)c1cc(-c2ccco2)nc2cc3ccccc3cc12	-2	26*	-1	6	-3	22*
COc1c2c(cc3c1c(=O)c1ccccc1n3C)OCO2	x	3	x	1	2	x
Nc1ccc(N=Nc2ccccc2)c(N)n1	16	3	15	16	9	x
O=C(c1ccoc1)N1CCN(c2cc(-c3ccco3)nc3cc(-c4ccco4)nn23)CC1	x	34*	x	-9	-9	-1
Cc1ccc(-c2cc(-c3ccc4c(c3)OCO4)c(C#N)c(N)n2)o1	-3	44*	-16	-12	-14	31*
NC(=O)c1ccc(NC(=O)COC(=O)c2ccccc2SCC(=O)N2CCCC2)cc1	x	9	2	4	-2	x
SMILES	JMJD2C inh	PRMT1 inh	HTRA1 inhibitor	mABHD4 FP	SIAE inh	PRMT1 inh conf
CCN1/C(=C/c2ccc3cccc(C)c3[n+]2CC)Sc2ccccc21	-2	-15	-7	-46	-14	x
Cc1cc(C)nc(SCNC(=O)c2ccccc2)n1	4	34*	4	-6	8	-2
O=C(Nc1ncc2c(n1)CC(c1ccco1)CC2=O)c1ccco1 (stereo unspecified)	1	36*	11	12	5	4
O=C(NCCO)C(=O)NCC1CCCN1S(=O)(=O)c1cccs1 (stereo unspecified)	7	3	4	2	1	x
COc1cccc(NC(=O)CSC(N)=O)c1	-3	63*	3	2	1	87*
O=C1/C(=C\c2ccco2)NC(=S)N1c1ccccc1	-2	45*	31	15	11	51*
COc1ccc(/C=C/C(=O)c2ccc(OC)cc2OC)cc1	2	0	-17	6	-2	x
CCOc1ccc(N2C(=O)C3Sc4[nH]c(=O)sc4C(/C=C/c4ccccc4)C3C2=O)cc1 (stereo unspecified)	11	27*	-3	5	9	3
CCC(=O)Nc1ncc2c(n1)CC(c1ccco1)CC2=O (stereo unspecified)	-2	41*	21	2	5	8
O=C(NCc1ccc2c(c1)OCO2)c1nc(S(=O)(=O)Cc2ccccc2F)ncc1Cl	-10	29*	-2	4	1	22*
Oc1ccc(N2CCN(Cc3ccc(OCCCN4CCCCC4)cc3)CC2)cc1	-1	28*	13	0	-2	1
CCOC(=O)N(C)OC(=O)Nc1ccc(Cl)c(Cl)c1	5	35*	-18	-6	-7	36*
COC(=O)[C@H](Cc1ccccc1)N(Cc1cn(Cc2ccccc2)nn1)S(=O)(=O)c1ccccc1Br	x	2	x	-9	-7	x
COc1ccccc1CN[C@@H]1CC[C@@]23CCCN2C(=O)CCC[C@H]3C1	x	-1	x	-1	-7	x
O=[N+]([O-])c1ccc(C(=S)N2CCN(c3ccc(F)cc3)CC2)cc1	-4	3	-10	4	4	x
Cc1ccc(F)cc1C(=O)N1CCCC(c2cc(C(=O)NCc3ccc(F)cc3)no2)C1 (stereo unspecified)	x	1	x	4	6	x
O=C(NC(=S)NC1CCSC1=O)c1ccc([N+](=O)[O-])cc1 (stereo unspecified)	2	10	6	2	7	x
O=c1c2ccccc2sn1-c1ccc(S(=O)(=O)N2CCCCC2)cc1	11	43*	-1	-2	4	63*
COc1ccc2[nH]c(S(=O)Cc3ncc(C)c(OC)c3C)nc2c1 (stereo unspecified)	-40	34*	-2	9	-1	-4
COc1ccc(Cc2c(-c3ccco3)nc3ccc(Cl)cn23)c(C)c1	x	27*	x	10	3	15
C/C=C\C=C/C(=O)Nc1cccc(C2=NOC3(C2)C[C@@H](C(N)=O)N(C(=O)CCCCC)C3)c1 (stereo partly specified)	4	25*	-10	-6	-8	65*
COc1ccc(N2C(=O)CC(n3c(CCCCO)nc4ccccc43)C2=O)cc1 (stereo unspecified)	0	25*	5	-4	4	19
O=C(OCC#CCSc1nnc(-c2cccc3ccccc23)o1)C1CCCC1	x	1	x	2	4	x
CCOC1=C2[C@@H](CN(S(=O)(=O)c3ccc(C)cc3)[C@H]2c2ccc(CC)cc2)[C@H]2C(=O)N(C)C(=O)[C@H]2C1	x	5	x	4	-1	x
Cc1ccc(C(=O)/C=C/C(=O)O)cc1	31	40*	5	9	0	30*
COc1ccc(C=C2CS(=O)(=O)CC(=Cc3ccc(OC)cc3)C2=O)cc1	x	2	-10	-2	0	x

Screening results as filed in PubChem BioAssay.
